Columns and labels:
HCV1406 TCR = assay: Surface plasmon resonance TCR-pMHC binding; conditions: authors' ranges based on SPR KD
HLA-A2 = conditions: thermal denaturation of peptide-HLA-A2 complexes; cited from earlier work
[1] = test system: HCV1406 TCR-transduced T-cells; assay: IFNγ release at high, intermediate and low antigen density; assay type: cell-based, human; conditions: peptide-loaded HepG2 cells, 18 hr, ELISA
How it was run: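 Normal-donor PBL transduced with HCV1406 TCR, CD34-enriched and split into CD4+/CD8+ by immunomagnetic selection. HepG2 targets either peptide-pulsed for 2 h or transduced with NS3:1406–1415 minigene–GFP vectors and sorted for high uniform GFP. Co-culture 1:1, 37 °C, 18 h. IFNγ from 1x105 T-cells measured by ELISA in triplicate (mean, SD). CD4+ vs CD8+ compared by unequal-variance two-sample t-tests.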

[2] = test system: HCV1406 TCR-transduced T-cells; assay: Degranulation CD107a assay; assay type: cell-based, human; conditions: T2 cells pulsed with 10 μg/mL peptide, 1:1 co-culture, flow cytometry

Sequence	affinity category of TCR-pMHC interaction compared to WT (HCV1406 TCR)	Tm of peptide-HLA-A2 (HLA-A2) [°C]	IFNγ secretion by CD8^+ T-cells, intermediate antigen density [1]	degranulation (surface CD107a) of CD4^+ TCR-transduced T-cells [2]
KLVALGLNAV [I1412L]	moderate affinity	–	–	–
KLVALGNNAV [I1412N]	low affinity	59	–	–
KLLALGINAV [V1408L]	moderate affinity	61	–	–
KLVALGINAV [WT]	–	64	strong recognition	–
KLTALGINAV [V1408T]	moderate affinity	69	–	blunted compared to WT, I1412L, and V1408L
KLVALGVNAV [I1412V]	moderate affinity	–	–	blunted compared to WT, I1412L, and V1408L

Reference: article PMC5647210 (Cancer immunology, immunotherapy : CII, 2017)
